# Measurements: ChEMBL document CHEMBL2034900, “Dual-target virtual screening by pharmacophore elucidation and molecular shape filtering” (ACS Med Chem Lett, 2012)
# Active and inactive are the calls of the source. The rule behind the calls is not given here.
# Experiments:
# [1] = biological target: T1, Bifunctional epoxide hydrolase 2 (Homo sapiens, UniProt P34913); test: (§1) Inhibition of soluble epoxide hydrolase using (3-Phenyl-oxiranyl)-acetic acid cyano-(6-methoxy-naphthalen-2-yl)-methyl ester) as substrate incubated for 15 mins prior to substrate addition measured every min for 15 mins by fluorometry
# T1 sequence (P34913 whole entry): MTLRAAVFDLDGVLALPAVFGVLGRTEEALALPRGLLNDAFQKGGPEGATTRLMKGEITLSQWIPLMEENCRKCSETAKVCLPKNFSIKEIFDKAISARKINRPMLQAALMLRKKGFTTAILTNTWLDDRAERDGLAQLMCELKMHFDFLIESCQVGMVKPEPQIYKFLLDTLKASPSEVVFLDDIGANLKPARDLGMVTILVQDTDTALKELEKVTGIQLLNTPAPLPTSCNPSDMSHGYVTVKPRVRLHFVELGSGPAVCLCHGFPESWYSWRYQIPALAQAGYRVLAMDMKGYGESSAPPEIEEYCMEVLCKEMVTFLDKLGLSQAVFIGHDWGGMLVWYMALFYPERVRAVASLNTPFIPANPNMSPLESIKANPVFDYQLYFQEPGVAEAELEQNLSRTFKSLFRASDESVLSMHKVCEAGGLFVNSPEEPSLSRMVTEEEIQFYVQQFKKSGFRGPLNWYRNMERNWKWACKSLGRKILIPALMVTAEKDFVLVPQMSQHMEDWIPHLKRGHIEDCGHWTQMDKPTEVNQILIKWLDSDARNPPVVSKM
# Procedure, shortened: (§2)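 Compounds were first tested at 30 μM, and IC50 values were determined only for those giving at least 50% inhibition. The 5-LO assay was cell-free with HPLC read-out, and the sEH assay used a fluorescence read-out.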
# [2] = biological target: T2, Polyunsaturated fatty acid 5-lipoxygenase (Homo sapiens, UniProt P09917); test: Inhibition of recombinant 5-lipoxygenase expressed in Escherichia coli BL21 using arachidonic acid as substrate incubated for 15 mins prior to substrate addition measured after 10 mins by HPLC analysis; procedure, shortened: as §2
# T2 sequence (P09917 whole entry): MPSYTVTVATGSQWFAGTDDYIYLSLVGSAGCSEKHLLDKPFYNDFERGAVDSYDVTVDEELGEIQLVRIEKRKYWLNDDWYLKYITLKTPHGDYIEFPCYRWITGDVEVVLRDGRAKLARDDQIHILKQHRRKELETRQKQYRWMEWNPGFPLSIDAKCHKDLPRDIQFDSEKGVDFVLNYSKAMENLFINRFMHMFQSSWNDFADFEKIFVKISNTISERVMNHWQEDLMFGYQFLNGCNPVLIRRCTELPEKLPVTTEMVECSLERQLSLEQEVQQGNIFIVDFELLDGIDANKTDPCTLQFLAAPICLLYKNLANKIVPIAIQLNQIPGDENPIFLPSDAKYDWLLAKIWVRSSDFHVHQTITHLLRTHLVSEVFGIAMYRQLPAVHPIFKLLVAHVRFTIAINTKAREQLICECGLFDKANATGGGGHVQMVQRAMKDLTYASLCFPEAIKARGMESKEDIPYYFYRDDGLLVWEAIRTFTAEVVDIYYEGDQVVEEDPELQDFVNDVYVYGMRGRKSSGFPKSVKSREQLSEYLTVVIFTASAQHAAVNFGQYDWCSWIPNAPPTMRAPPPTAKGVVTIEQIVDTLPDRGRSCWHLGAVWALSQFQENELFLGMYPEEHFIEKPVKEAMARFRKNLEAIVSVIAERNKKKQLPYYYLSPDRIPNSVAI
# [3] = biological target: T3, Bifunctional epoxide hydrolase 2 (Homo sapiens) (UniProt P34913); test: as §1; procedure, shortened: as §2
# T3 sequence (whole entry): T1 sequence (P34913 whole entry)
IC50 [1] [nM],IC50 [2] [µM],inhibition [3],Compound
21000,–,–,COc1ccc(CC(=O)Nc2ccc(C)cc2)cc1OC
–,7.6,inactive,COc1cccc(CNc2nc3ccccc3n2C)c1O
3500,36,–,COc1ccc(-c2nc3cc(C)ccc3[nH]2)cc1OC
–,16,–,CC(C)CC(=O)Nc1nc2c(s1)CCc1ccccc1-2
–,8.1,–,COc1ccc(/C=N/Nc2nc3ccccc3[nH]2)cc1OC
–,2.7,inactive,COc1ccc(-c2nc3cc(C)ccc3o2)cc1OC
–,2.2,–,CN(C)c1ccc(-n2nc3ccc4ccccc4c3n2)cc1
470,–,–,Cn1nnc2cc(NC(=O)NCCC3=CCCCC3)ccc21
1600,–,–,COc1ccc(NC(=O)c2cccc(-n3cnnn3)c2)cc1
